Laboratory results taken from ChEMBL document CHEMBL1132230, “1-(1,2,5-Thiadiazol-4-yl)-4-azatricyclo[2.2.1.0(2,6)]heptanes as new potent muscarinic M1 agonists: structure-activity relationship for 3-aryl-2-propyn-1-yloxy and 3-aryl-2-propyn-1-ylthio derivatives” (J Med Chem, 1999).

Experiments:
[1] = target: T1, Muscarinic acetylcholine receptor M2 (Homo sapiens, UniProt P08172); test: Compound was tested for its potency at M-2 receptor by inhibiting forskolin induced c-AMP formation in CHO-M2 cells human M2 receptor; type: functional, cell-based
T1 sequence (P08172 whole entry): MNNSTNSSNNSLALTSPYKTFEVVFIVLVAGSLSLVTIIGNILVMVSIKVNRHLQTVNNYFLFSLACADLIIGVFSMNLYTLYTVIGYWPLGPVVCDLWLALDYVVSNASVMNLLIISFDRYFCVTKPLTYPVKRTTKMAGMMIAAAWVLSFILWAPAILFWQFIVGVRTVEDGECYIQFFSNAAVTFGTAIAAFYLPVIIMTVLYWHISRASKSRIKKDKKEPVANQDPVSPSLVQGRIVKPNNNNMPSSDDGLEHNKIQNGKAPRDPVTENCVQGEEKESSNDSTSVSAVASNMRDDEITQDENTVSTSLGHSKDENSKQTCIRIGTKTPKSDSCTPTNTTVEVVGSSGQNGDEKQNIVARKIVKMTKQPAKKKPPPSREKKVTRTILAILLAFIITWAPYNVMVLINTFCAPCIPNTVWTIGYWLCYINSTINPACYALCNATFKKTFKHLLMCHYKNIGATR
In short: (§1)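 CHO cells transfected with human M2 receptor plasmid and cultured with atropine and methotrexate; atropine withdrawn overnight. Cells detached with PBS/1 mM EDTA, then preincubated 30 min at 0 °C in DMEM/20 mM HEPES pH 7.4 with 0.5 mM IBMX. Compound added and 10 μM forskolin (final) started a 10 min, 37 °C incubation, stopped with ice-cold ethanol. cAMP measured by radioimmunoassay.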

[2] = target: T2, Muscarinic acetylcholine receptor M1 (Homo sapiens, UniProt P11229); test: Stimulation of phosphoinositol hydrolysis in the mouse fibroblast cell line A9L-M1 expressing Muscarinic acetylcholine receptor M1.; type: functional, cell-based
T2 sequence (P11229 whole entry): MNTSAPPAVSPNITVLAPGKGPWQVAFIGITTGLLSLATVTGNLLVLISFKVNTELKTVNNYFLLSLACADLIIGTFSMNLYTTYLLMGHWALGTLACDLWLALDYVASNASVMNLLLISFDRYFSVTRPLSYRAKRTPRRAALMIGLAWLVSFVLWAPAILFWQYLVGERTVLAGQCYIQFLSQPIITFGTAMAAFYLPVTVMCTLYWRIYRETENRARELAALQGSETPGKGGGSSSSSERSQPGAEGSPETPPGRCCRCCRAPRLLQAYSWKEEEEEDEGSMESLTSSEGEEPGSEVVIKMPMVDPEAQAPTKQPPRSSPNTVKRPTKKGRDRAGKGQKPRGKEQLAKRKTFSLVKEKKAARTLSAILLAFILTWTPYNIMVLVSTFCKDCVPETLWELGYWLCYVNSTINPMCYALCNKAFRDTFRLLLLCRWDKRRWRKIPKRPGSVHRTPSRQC

[3] = Ratio of EC50(CHO-M2) and EC50(A9L-M1); type: functional
In short: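 Ratio of EC50 for inhibition of forskolin-stimulated cAMP in human-M2 CHO cells to EC50 for PI hydrolysis in A9L-M1 cells, both measured in this work.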

[4] = target: T3, Muscarinic acetylcholine receptor M2 (Homo sapiens) (UniProt P08172); test: Inhibition of forskolin induced c-AMP formation in CHO-M2 cells expressing human M2 receptor.; type: functional, cell-based; in short: as §1
T3 sequence (whole entry): T1 sequence (P08172 whole entry)

[5] = target: T4, Muscarinic acetylcholine receptor M2 (Rattus norvegicus, UniProt P10980); test: Inhibition of [3H]- Oxo-M binding at Muscarinic acetylcholine receptor M2 in rat brain membranes.; type: cell membranes
T4 sequence (P10980 whole entry): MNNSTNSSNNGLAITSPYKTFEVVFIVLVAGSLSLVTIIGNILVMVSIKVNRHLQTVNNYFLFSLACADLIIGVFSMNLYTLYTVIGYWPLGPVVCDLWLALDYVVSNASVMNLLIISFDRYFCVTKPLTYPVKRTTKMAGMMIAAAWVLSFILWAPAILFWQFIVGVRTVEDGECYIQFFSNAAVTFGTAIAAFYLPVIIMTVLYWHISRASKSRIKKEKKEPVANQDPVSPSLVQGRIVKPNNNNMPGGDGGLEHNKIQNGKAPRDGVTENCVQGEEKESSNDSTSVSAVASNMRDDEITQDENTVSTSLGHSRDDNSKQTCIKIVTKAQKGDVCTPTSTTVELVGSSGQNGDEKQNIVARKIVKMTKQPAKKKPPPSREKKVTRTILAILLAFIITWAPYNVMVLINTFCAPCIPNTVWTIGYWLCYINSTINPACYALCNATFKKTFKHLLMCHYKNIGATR
In short: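 Rat cortex homogenized in 20 mM HEPES pH 7.4 and centrifuged at 40000g. Membranes incubated 60 min at room temperature with 1 nM (final) [³H]oxotremorine-M and compound. Separated on PEI-soaked GF/C filters and counted by scintillation. Nonspecific binding defined with 10 μM arecoline. Value reported as IC50.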

[6] = target: T1, Muscarinic acetylcholine receptor M2; test: Compound was tested for its potency towards Muscarinic acetylcholine receptor M2 by inhibiting forskolin induced c-AMP formation in CHO-M2 cells; type: functional, cell-based
In short: (§2)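 Human M2 receptor plasmid transfected into CHO cells […], cultured in DMEM/10% FBS with 1 μM atropine and 1 μM methotrexate; atropine-free medium overnight before assay. Cells detached with PBS + 1 mM EDTA, washed into DMEM + 20 mM HEPES pH 7.4 + 0.5 mM IBMX, preincubated 30 min at 0 °C. Forskolin 10 μM final, 10 min at 37 °C; ethanol stop; cAMP by radioimmunoassay.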

[7] = target: T3, Muscarinic acetylcholine receptor M2 (Homo sapiens); test: Compound was tested for its potency towards Muscarinic acetylcholine receptor M2 by inhibiting forskolin induced c-AMP formation in CHO-M2 cells expressing human Muscarinic acetylcholine receptor M2 receptor; type: functional, cell-based; in short: as §1
[8] = target: T4, Muscarinic acetylcholine receptor M2; test: In vitro Muscarinic acetylcholine receptor M2 binding was evaluated in rat brain membranes by using [3H]- Oxo-M; type: cell membranes
In short: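 Rat cortex homogenized in 20 mM Hepes pH 7.4 and spun 10 min at 40000g; pellet resuspended and incubated with [3H]oxotremorine-M (1 nM final) plus test drug for 60 min at room temperature. Bound and free separated by vacuum filtration on PEI-presoaked GF/C filters, then scintillation counting.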

[9] = target: T2, Muscarinic acetylcholine receptor M1; test: (§3) Compound was tested for its ability to stimulate phosphoinositol (PI) hydrolysis in the mouse fibroblast cell line A9L-M1 expressing Muscarinic acetylcholine receptor M1 (100 uM concentration); type: functional, cell-based
In short: (§4)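 A9L mouse fibroblasts stably expressing M1, grown to confluence in DMEM/10% FCS with 1.3 μCi/mL [³H]inositol for 48 h, detached with trypsin and resuspended in HEPES/LiCl buffer (LiCl 10 mM, pH 7.4). Cells incubated 45 min at 37 °C with compound up to 100 μM. Total [³H]inositol phosphates separated by ion exchange and counted.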

[10] = target: T5, Muscarinic acetylcholine receptor M1 (Homo sapiens) (UniProt P11229); test: as §3; type: functional, cell-based; in short: as §4
T5 sequence (whole entry): T2 sequence (P11229 whole entry)

[11] = target: T3, Muscarinic acetylcholine receptor M2 (Homo sapiens); test: Compound was tested for its potency at Muscarinic acetylcholine receptor M2 by inhibiting forskolin induced c-AMP formation in CHO-M2 cells expressing human M2 receptor; type: functional, cell-based; in short: as §2

Fc1cccc(C#CCSc2nsnc2C23CN4CC2C3C4)c1
EC50 [1]: 904 nM | EC50 [2]: 2.5 nM | Ratio [3]: 362 | Max [4]: 106% | IC50 [5]: 26 nM

COc1cccc(C#CCO/N=C2\CN3CCC2C3)c1 (stereo not given)
EC50 [2]: 7120 nM | Ratio [3]: 4 | EC50 [6]: 26700 nM | Max [7]: 89% | IC50 [8]: 150 nM

Clc1cc(Cl)cc(C#CCSc2nsnc2C23CN4CC2C3C4)c1
EC50 [1]: 528 nM | EC50 [2]: 1810 nM | Ratio [3]: 0.3 | Max [4]: 84% | IC50 [5]: 788 nM

Clc1ccc(C#CCOc2nsnc2C23CN4CC2C3C4)cc1
EC50 [1]: 1210 nM | Max [4]: 102% | IC50 [5]: 63 nM

Clc1cccc(C#CCOc2nsnc2C23CN4CC2C3C4)c1
EC50 [1]: 2280 nM | EC50 [2]: 10.5 nM | Ratio [3]: 217 | Max [4]: 101% | IC50 [5]: 47 nM

Clc1cc(Cl)cc(C#CCOc2nsnc2C23CN4CC2C3C4)c1
EC50 [2]: 1200 nM | Max [4]: 23% | IC50 [5]: 1690 nM

Clc1cccc(C#CCSc2nsnc2C23CN4CC2C3C4)c1
EC50 [1]: 673 nM | EC50 [2]: 9 nM | Ratio [3]: 74 | Max [4]: 96% | IC50 [5]: 49 nM

CCCCCCOc1nsnc1C1=CCCN(C)C1 [XANOMELINE]
Max [7]: 82% | IC50 [8]: 16 nM

Fc1cc(Cl)cc(C#CCOc2nsnc2C23CN4CC2C3C4)c1
EC50 [1]: 1480 nM | EC50 [2]: 110 nM | Ratio [3]: 13 | Max [4]: 76% | IC50 [5]: 92 nM

Fc1cc(Cl)cc(C#CCSc2nsnc2C23CN4CC2C3C4)c1
EC50 [1]: 763 nM | EC50 [2]: 46 nM | Ratio [3]: 17 | Max [4]: 90% | IC50 [5]: 142 nM

Fc1cccc(C#CCOc2nsnc2C23CN4CC2C3C4)c1
EC50 [1]: 683 nM | Ratio [3]: 139 | EC50 [9]: 4.9 nM | Max [10]: 91% | IC50 [5]: 21 nM

Fc1cc(F)cc(C#CCSc2nsnc2C23CN4CC2C3C4)c1
EC50 [1]: 1660 nM | EC50 [2]: 7.6 nM | Ratio [3]: 218 | Max [4]: 79% | IC50 [5]: 28 nM

C(#Cc1ccccc1)CSc1nsnc1C12CN3CC1C2C3
EC50 [1]: 853 nM | EC50 [2]: 61.9 nM | Ratio [3]: 14 | Max [4]: 106% | IC50 [5]: 27 nM

Fc1ccc(C#CCSc2nsnc2C23CN4CC2C3C4)cc1
EC50 [1]: 83 nM | EC50 [2]: 4.5 nM | Ratio [3]: 18 | Max [4]: 88% | IC50 [5]: 20 nM

C(#Cc1ccccc1)COc1nsnc1C12CN3CC1C2C3
Ratio [3]: 11 | Max [11]: 99% | IC50 [5]: 16 nM

CN1CCC=C(c2nsnc2OCC#Cc2ccccc2)C1
Ratio [3]: 2 | Max [4]: 115% | IC50 [5]: 14 nM

Fc1cc(F)cc(C#CCOc2nsnc2C23CN4CC2C3C4)c1
EC50 [1]: 2690 nM | EC50 [2]: 20.2 nM | Ratio [3]: 133 | Max [4]: 68% | IC50 [5]: 30 nM

Clc1ccc(C#CCSc2nsnc2C23CN4CC2C3C4)cc1
EC50 [1]: 80 nM | EC50 [2]: 107 nM | Ratio [3]: 1 | Max [4]: 76% | IC50 [5]: 242 nM

Fc1ccc(C#CCOc2nsnc2C23CN4CC2C3C4)cc1
EC50 [1]: 791 nM | EC50 [2]: 71 nM | Ratio [3]: 11 | Max [4]: 109% | IC50 [5]: 10 nM

C[N+](C)(C)CCOC(N)=O
Max [7]: 100%
